Data taken from ChEMBL document CHEMBL1138317, “Antibacterial oxazolidinones possessing a novel C-5 side chain. (5R)-trans-3-[3-Fluoro-4- (1-oxotetrahydrothiopyran-4-yl)phenyl]-2- oxooxazolidine-5-carboxylic acid amide (PF-00422602), a new lead compound” (J Med Chem, 2007).
In brackets after ≈: the same amount, converted by molar mass. Activity calls are given as the source filed them. The rule behind the calls is not given here.

Key:
Rattus norvegicus [1] = assay: Toxicity in Sprague-Dawley rat at 1000 mg/kg/day, po after 14 days; type: organism-based; parameters: route oral; conditions: in vivo, 336 h
Method in brief: (§1)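 Female Sprague-Dawley rats received vehicle or drug by oral gavage daily for 14 days, at doses of 40-1000 (mg/kg)/day across the studies. End points were moribundity or lethality, hematology (RBC, hemoglobin, hematocrit, reticulocytes), bone marrow M:E ratio and plasma AUC(0-24).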

Enterococcus faecalis = assay: Antibacterial activity against vancomycin-resistant Enterococcus faecalis MGH2 EF1 by microbroth technology; type: functional
Method in brief: (§2)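 Drug-resistant panel strains (levofloxacin/oxacillin-resistant S. aureus, levofloxacin/penicillin-resistant S. pneumoniae, vancomycin-resistant E. faecalis and E. faecium). Broth microdilution MIC in µg/mL; value reported as MIC90 across the strains of each resistant group.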

[2] = AUC (0 to 24 hrs) in Sprague-Dawley rat plasma at 200 mg/kg/day, po after 14 days; type: ADME, organism-based; parameters: dose 200 mg/kg/day, time < 24 hr, route oral; method in brief: as §1
Streptococcus pyogenes = assay: Antibacterial activity against Streptococcus pyogenes C203 by micro-broth technology; type: functional
Staphylococcus aureus [3] = assay: Antibacterial activity against Staphylococcus aureus UC76 in po dosed CD1 mouse systemic infection model assessed as mortality after 7 days; type: functional
Streptococcus pneumoniae [4] = assay: Antibacterial activity against levofloxacin-penicillin-resistant Streptococcus pneumoniae SV1 SP3 by microbroth technology; type: functional; method in brief: as §2
[5] = AUC (0 to 24 hrs) in Sprague-Dawley rat plasma at 40 mg/kg/day after 14 days; type: ADME, organism-based; parameters: dose 40 mg/kg/day, time < 24 hr; method in brief: as §1
Staphylococcus aureus [6] = assay: Antibacterial activity against levofloxacin-oxacillin-resistant Staphylococcus aureus UC76 SA1 by micro-broth technology; type: functional; method in brief: as §2
Escherichia coli = assay: Inhibition of protein synthesis in Escherichia coli by cell-free transcription-translation assay; type: functional
Method in brief: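 E. coli cell-free coupled transcription/translation run in microtiter format with a luciferase reporter; luminescence was the read-out for protein synthesis.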

Rattus norvegicus [7] = assay: Effect on hematology in Sprague-Dawley rat assessed as decrease in red blood cells at 200 mg/kg/day, po after 14 days; type: ADME, organism-based; parameters: route oral; scale not given: the % may be the effect or the level left; conditions: in vivo, 336 h; method in brief: as §1
[8] = target: T1, Amine oxidase [flavin-containing] A (Homo sapiens, UniProt P21397); assay: Inhibition of human recombinant MAOA
T1 sequence (P21397 whole entry): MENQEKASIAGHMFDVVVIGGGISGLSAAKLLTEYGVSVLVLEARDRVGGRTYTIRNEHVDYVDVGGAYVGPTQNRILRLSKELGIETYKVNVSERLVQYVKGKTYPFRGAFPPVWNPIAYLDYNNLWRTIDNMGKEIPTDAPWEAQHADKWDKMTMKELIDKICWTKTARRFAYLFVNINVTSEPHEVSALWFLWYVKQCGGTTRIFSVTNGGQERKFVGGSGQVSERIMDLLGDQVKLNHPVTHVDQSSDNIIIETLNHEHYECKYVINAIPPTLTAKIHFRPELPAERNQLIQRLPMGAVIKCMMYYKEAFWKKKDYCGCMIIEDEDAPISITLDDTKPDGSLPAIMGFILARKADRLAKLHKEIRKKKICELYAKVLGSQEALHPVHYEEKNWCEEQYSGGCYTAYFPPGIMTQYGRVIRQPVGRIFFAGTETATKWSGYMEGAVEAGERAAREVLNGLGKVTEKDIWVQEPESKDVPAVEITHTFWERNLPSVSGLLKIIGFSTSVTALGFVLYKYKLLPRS

Enterococcus = assay: Bacteriostatic activity against Enterococcus after 48 hrs by time kill study; type: functional, organism-based
Rattus norvegicus [9] = assay: Effect on hematology in Sprague-Dawley rat assessed as increase in hematocrit at 200 mg/kg/day, po after 14 days; type: ADME, organism-based; parameters: route oral; conditions: in vivo, 336 h
Rattus norvegicus [10] = assay: Effect on hematology in Sprague-Dawley rat assessed as decrease in hemoglobin at 200 mg/kg/day, po after 14 days; type: ADME, organism-based; parameters: route oral; scale not given: the % may be the effect or the level left; conditions: in vivo, 336 h; method in brief: as §1
Rattus norvegicus [11] = assay: Effect on hematology in Sprague-Dawley rat assessed as decrease in reticulocytes at 200 mg/kg/day after 14 days; type: ADME, organism-based; parameters: scale not given: the % may be the effect or the level left; conditions: in vivo, 336 h; method in brief: as §1
Enterococcus faecium = assay: Antibacterial activity against vancomycin-resistant Enterococcus faecium by micro-broth technology; type: functional; method in brief: as §2
Streptococcus pneumoniae [12] = assay: Bactericidal activity against Streptococcus pneumoniae after 48 hrs by time kill study; type: functional, organism-based
Method in brief: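 Time-kill study: bacteria exposed continuously to drug at 2-16× the MIC and sampled over 48 h to assess eradication.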

Staphylococcus aureus [13] = assay: Antibacterial activity against methicillin-resistant Staphylococcus aureus SA1417 in po dosed CD1 mouse systemic infection model assessed as mortality after 7 days; type: functional
Staphylococcus = assay: Bacteriostatic activity against Staphylococcus after 48 hrs by time kill study; type: functional, organism-based
Staphylococcus aureus [14] = assay: Antibacterial activity against […] in po dosed CD1 mouse systemic infection model assessed as mortality after 7 days; type: functional
Haemophilus influenzae = assay: Antibacterial activity against Haemophilus influenzae by micro-broth technology; type: functional
Method in brief: (§3)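 MIC determined by broth microdilution, reported in µg/mL.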

Moraxella catarrhalis = assay: Antibacterial activity against Moraxella catarrhalis by microbroth technology; type: functional; method in brief: as §3
[15] = Cmax in Sprague-Dawley rat at 20 mg/kg, po; type: ADME, organism-based; parameters: dose 20 mg/kg, route oral; conditions: in vivo
[16] = Clearance in Sprague-Dawley rat at 10 mg/kg, iv; type: ADME, organism-based; parameters: dose 10 mg/kg, route intravenous; conditions: in vivo
[17] = Half life in Sprague-Dawley rat at 20 mg/kg, po; type: ADME, organism-based; parameters: dose 20 mg/kg, route oral; conditions: in vivo
[18] = AUC in Sprague-Dawley rat at 20 mg/kg, po; type: ADME, organism-based, Plasma; parameters: dose 20 mg/kg, route oral; conditions: Sprague-Dawley, plasma
[19] = Bioavailability in Sprague-Dawley rat at 20 mg/kg, po; type: ADME, organism-based; conditions: Sprague-Dawley, in vivo
[20] = Volume of distribution at steady state in Sprague-Dawley rat at 10 mg/kg, iv; type: ADME, organism-based; parameters: dose 10 mg/kg, route intravenous; conditions: in vivo, read-out: Vdss

Row | SMILES | MIC90 (Enterococcus faecalis) | PD50 (Staphylococcus aureus [3]) | MIC90 (Streptococcus pneumoniae [4]) | MIC90 (Staphylococcus aureus [6]) | IC50 (Escherichia coli) | IC50 [8] | MIC90 (Enterococcus faecium) | MIC (Enterococcus faecalis) | MIC (Streptococcus pneumoniae [4]) | MIC (Staphylococcus aureus [6]) | MIC (Haemophilus influenzae) | MIC (Moraxella catarrhalis) | MIC (Enterococcus faecium) | also measured
1 | CC(=O)NC[C@H]1CN(c2ccc(N3CCOCC3)c(F)c2)C(=O)O1 [LINEZOLID] | 2 µg/mL (≈ 5.93 µM) | 3.1 mg/kg | 1 µg/mL (≈ 2.96 µM) | 4 µg/mL (≈ 11.9 µM) | 3.6 µM | 53 µM | 4 µg/mL (≈ 11.9 µM) | – | – | – | – | – | – | Activity (Rattus norvegicus [1]): Toxic; AUC at 24 h [2]: 666 µg·h/mL; MIC (Streptococcus pyogenes): 4 µg/mL (≈ 11.9 µM); AUC at 24 h [5]: 105 µg·h/mL; Activity (Rattus norvegicus [7]): 9%; Activity (Enterococcus): Active; Activity (Rattus norvegicus [9]): -9%; Activity (Rattus norvegicus [10]): 9%; Activity (Rattus norvegicus [11]): 97%; Activity (Streptococcus pneumoniae [12]): Active; PD50 (Staphylococcus aureus [13]): 6.25 mg/kg; Activity (Staphylococcus): Active; PD50 (Staphylococcus aureus [14]): 5 mg/kg
2 | NC(=O)[C@H]1CN(c2cc(F)c(C3CCS(=O)(=O)CC3)c(F)c2)C(=O)O1 | – | 15 mg/kg | – | – | 6.28 µM | 293 µM | – | 4 µg/mL (≈ 10.7 µM) | 4 µg/mL (≈ 10.7 µM) | 4 µg/mL (≈ 10.7 µM) | > 8 µg/mL | > 8 µg/mL | 8 µg/mL (≈ 21.4 µM) | –
3 | NC(=O)[C@H]1CN(c2cc(F)c(C3CC[S+]([O-])CC3)c(F)c2)C(=O)O1 (stereo partly drawn) | 2 µg/mL (≈ 5.58 µM) | 1.1 mg/kg | 2 µg/mL (≈ 5.58 µM) | 2 µg/mL (≈ 5.58 µM) | 3.6 µM | 355 µM | 2 µg/mL (≈ 5.58 µM) | – | – | – | > 8 µg/mL | > 8 µg/mL | – | Cmax [15]: 4690 ng/mL; clearance [16]: 12.8 mL/min/kg; half-life [17]: 2.24 h; AUC [18]: 15.4 µg·h/mL; bioavailability [19]: 65%; Vd [20]: 0.83 L/kg
4 | NC(=O)[C@H]1CN(c2ccc(N3CCOCC3)c(F)c2)C(=O)O1 | – | 8.22 mg/kg | – | – | 23 µM | 146 µM | – | 32 µg/mL (≈ 103 µM) | 4 µg/mL (≈ 12.9 µM) | 4 µg/mL (≈ 12.9 µM) | > 8 µg/mL | > 8 µg/mL | 32 µg/mL (≈ 103 µM) | –
